MT1-MMP act inh – MT1-MMP (human) activation inhibition; GFP/RFP ratio change, % at 20 µM; HT1080 RFP-PRO-GFP cells, GFP/RFP ratio fluorescence, overnight; percent of plate control window, DMSO zero; AID 651647; 0.061% of 360,000 active; P50281;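 active means GFP/RFP ratio change of at least 30% with cell ATP level not reduced by more than half and red fluorescence within 50% of control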
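Material: RFP-PRO-GFP reporter HT1080 cells. Dosing: single-point 20 µM compound, 1% DMSO. Controls: DMSO and RFP-L50D-GFP cell wells. Timing: cells overnight before dosing, compound overnight, 37 °C, 5% CO2. Measure: GFP/RFP fluorescence ratio.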
TbMetRS inhib – Trypanosoma brucei MetRS inhibition. purified T. brucei MetRS, ATP depletion, Kinase-Glo luminescence. inhibition, % at 11.9 µM. 0.4% of 360,000 active. AID 624268;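 active means inhibition above a per-plate cutoff of the control wells' mean inhibition plus 3 SD, cut at about 5.5% in these data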
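Test system – parasite MetRS enzyme · Reagent – substrates ATP, L-methionine and bulk Escherichia coli tRNA · Doses – 11.9 µM compound single dose, 0.9% DMSO · Times – 15 min enzyme-compound preincubation, 2 h reaction, 10 min detection, 25 °C · Signal – Kinase-Glo luminescence, ATP depletion format · Controls – DMSO-only wells as low control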
SKN-1 block – inhibitors of C. elegans SKN-1; C. elegans VP596 Pgst-4::GFP/RFP ratio, acrylamide-induced, 24 h; inhibition, % at 21.8 µM; 0.49% of 360,000 active; AID 624304;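 active means interference check ratio from 0.5 to 1.5 plus GFP to RFP signal ratio inhibition reaching or exceeding a fixed threshold, cut at about 30% in these data, passing the limit was not always enough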
Arrestin-AP2 inh – human beta-arrestin and AP2 interaction inhibition; inhibition, % at 10 µM; AID 504490; 0.31% of 340,000 active; FITC-arrestin peptide / GST-AP2 beads, flow cytometry; AP2 beta2 appendage carries R879A mutation;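 active means inhibition above a set limit, near 3 SD of compounds lacking own fluorescence, cut at about 54% in these data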
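System: GST-AP2 R879A glutathione beads | Also added: FITC-arrestin peptide, 50 nM | Times: 12 min plus 1 h, RT | Signal: Bead flow cytometry, FITC channel | Buffer or medium: PBS with 0.05% Tween 20 and 0.1% BSA | Read-out basis: Percent drop in bead-associated FITC signal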
Rin1 Abl inh – blocks binding of human Rin1 to Abl | P00519+Q13671 | TR-FRET Rin1/Abl binding, biochemical | inhibition, % at 7.35 µM | 0.4% of 360,000 active | AID 588664; in the data active means inhibition above about 5%, passing the limit was not always enough
Target sequence (P00519 whole entry, looked up): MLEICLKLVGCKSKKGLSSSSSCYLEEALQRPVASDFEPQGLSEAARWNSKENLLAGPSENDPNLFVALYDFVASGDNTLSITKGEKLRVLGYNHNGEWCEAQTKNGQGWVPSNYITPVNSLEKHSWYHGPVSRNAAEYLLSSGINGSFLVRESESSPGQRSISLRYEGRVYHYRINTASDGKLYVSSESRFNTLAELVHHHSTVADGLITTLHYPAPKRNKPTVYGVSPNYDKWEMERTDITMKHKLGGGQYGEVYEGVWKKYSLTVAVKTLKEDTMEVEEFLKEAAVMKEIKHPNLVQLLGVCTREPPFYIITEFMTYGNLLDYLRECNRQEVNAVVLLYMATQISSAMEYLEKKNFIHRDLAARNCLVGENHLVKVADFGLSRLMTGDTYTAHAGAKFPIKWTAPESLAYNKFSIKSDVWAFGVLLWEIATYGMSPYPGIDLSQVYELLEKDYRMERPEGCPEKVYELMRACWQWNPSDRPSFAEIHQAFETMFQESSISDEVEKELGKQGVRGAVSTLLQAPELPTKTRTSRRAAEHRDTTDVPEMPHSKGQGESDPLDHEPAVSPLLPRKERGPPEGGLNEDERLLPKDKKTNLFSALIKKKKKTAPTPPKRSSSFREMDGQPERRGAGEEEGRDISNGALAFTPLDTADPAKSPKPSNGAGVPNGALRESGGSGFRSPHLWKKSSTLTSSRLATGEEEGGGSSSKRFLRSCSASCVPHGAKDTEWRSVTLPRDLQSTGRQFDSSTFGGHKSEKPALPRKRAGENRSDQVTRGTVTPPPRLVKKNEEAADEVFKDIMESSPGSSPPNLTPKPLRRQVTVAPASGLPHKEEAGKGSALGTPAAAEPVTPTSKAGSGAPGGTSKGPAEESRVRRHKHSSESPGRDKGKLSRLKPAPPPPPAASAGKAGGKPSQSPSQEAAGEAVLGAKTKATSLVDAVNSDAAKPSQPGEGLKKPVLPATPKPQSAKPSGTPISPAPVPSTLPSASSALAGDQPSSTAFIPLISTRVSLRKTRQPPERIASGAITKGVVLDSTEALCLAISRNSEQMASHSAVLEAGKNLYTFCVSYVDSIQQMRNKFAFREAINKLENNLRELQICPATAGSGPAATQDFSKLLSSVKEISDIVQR
Target sequence (Q13671 whole entry, looked up): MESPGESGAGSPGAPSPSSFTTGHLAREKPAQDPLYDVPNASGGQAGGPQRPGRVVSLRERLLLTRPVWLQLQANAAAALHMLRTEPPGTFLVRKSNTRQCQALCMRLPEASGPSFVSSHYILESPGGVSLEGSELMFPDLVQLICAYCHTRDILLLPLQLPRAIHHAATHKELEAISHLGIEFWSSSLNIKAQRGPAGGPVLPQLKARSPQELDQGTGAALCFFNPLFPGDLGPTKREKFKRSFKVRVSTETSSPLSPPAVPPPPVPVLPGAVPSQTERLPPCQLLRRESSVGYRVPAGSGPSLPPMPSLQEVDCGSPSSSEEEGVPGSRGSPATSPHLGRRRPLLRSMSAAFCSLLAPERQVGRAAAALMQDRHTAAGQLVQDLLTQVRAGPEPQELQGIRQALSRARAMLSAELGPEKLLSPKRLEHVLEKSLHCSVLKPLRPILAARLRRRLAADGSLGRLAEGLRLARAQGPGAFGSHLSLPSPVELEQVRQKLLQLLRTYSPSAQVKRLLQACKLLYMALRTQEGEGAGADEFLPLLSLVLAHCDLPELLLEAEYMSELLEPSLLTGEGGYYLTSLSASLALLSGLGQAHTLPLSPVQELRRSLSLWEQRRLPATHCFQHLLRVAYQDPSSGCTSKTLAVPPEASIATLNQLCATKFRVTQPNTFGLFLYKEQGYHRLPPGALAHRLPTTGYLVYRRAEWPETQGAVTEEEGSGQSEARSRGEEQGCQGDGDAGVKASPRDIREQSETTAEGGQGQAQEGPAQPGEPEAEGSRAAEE
Rin1-Abl confirm – confirmation of inhibitors of human Rin1-Abl interaction; shares compounds with Rin1 Abl inh; 49% of 1,300 active; inhibition, % at 7.35 µM; TR-FRET Rin1-Abl binding, purified proteins
GFP quench – GFP fluorescence interference artifact; inhibitors/quenchers counterscreen; 8.5% of 1,300 active; AID 602125; shares compounds with Rin1 Abl inh; inhibition, % at 6.75 µM;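 further: ABL1-eGFP fusion protein alone without its partner RIN1-SBP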
GFP quench DR – counter-screen for Rin1-Abl inhibitors: GFP quenchers, dose response; shares compounds with Rin1 Abl inh; GFP fluorescence interference/quenching counterscreen; IC50, µM; 230 tested, under 10 active; AID 602182; call rule not given here;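 further: ABL1-eGFP fusion protein alone without its RIN1 binding partner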
Of the large screens only hits and unclear results are named; the others gave an inactive call (follow-up assays come after a bar, where shown). Shown are actives, neighbours in structure and some others; about 1.6% of the full set was active somewhere. Unless noted, no stated cut-off is given here; in the data, active means inhibition above about 6.5%; inactive means the rest.

NC(=S)NN=Cc1cc(-c2cccc(N)c2)ccn1	Rin1 Abl inh 11 (no result: Arrestin-AP2 inh) | Rin1-Abl confirm 14 | GFP quench inactive
Nc1[nH]c(C(=O)c2ccccc2)c(-c2ccccc2Cl)c1C(=O)c1ccccc1	none (no result: Arrestin-AP2 inh, Rin1 Abl inh)
Cc1ncc(N=Nc2ccccc2Cl)c(-c2ccccc2)n1	none
CC(C)(C)c1ccc(CC(=O)N2CCC2(C)C(=O)NS(=O)(=O)c2ccc(F)cc2F)cc1 (stereo not given)	none (no result: Arrestin-AP2 inh)
CC1CCCN(C(=O)C2CCN(S(=O)(=O)c3ccc4c(c3)CC(C)N4C(=O)C3CC3)CC2)C1 (stereo not given)	Rin1 Abl inh 15 | Rin1-Abl confirm inactive | GFP quench inactive
Cc1cc(C)c(CN2CCN(CCCn3ccc(NC(=O)OCc4ccccc4)nc3=O)CC2)c(C)c1	Rin1 Abl inh 7.9 | Rin1-Abl confirm 8.0 | GFP quench inactive
Cc1cccc(C)c1NC(=O)C1(C)CSCC(=O)N1C1CCN(Cc2ccccc2)CC1 (stereo not given)	none (no result: Arrestin-AP2 inh, Rin1 Abl inh)
COc1ccc(-c2nc3ccccc3n(CC(C)C)c2=O)cc1	none (no result: Arrestin-AP2 inh, Rin1 Abl inh)
CCOC(=O)Cn1c(=NC(=O)c2cc(-c3cccs3)nc3ccccc23)sc2cc(S(N)(=O)=O)ccc21	none
COc1ccc(CN(C)C[C@@H]2OCCCC[C@H](C)Oc3ccc(NC(=O)Nc4ccc(F)cc4)cc3C(=O)N([C@H](C)CO)C[C@H]2C)cc1	none (no result: Arrestin-AP2 inh)
Cc1ccc(Cl)cc1N1CCN(C(CC(C)C)c2nnnn2CC2CCCO2)CC1 (stereo not given)	Rin1 Abl inh 7.4 | Rin1-Abl confirm inactive | GFP quench inactive
CCOC1=C2[C@H](c3ccc(Cl)cc3)N(S(=O)(=O)c3ccc(C)cc3)C[C@H]2n2c(=O)n(-c3ccccc3)c(=O)n2C1	none (no result: Arrestin-AP2 inh)
COC(=O)c1ccc2c(c1)C(C)(C)C(/C=C/c1ccccc1O)=[N+]2C	none
CN(CC(=O)Nc1ccccc1Br)C(=O)CNC(=O)c1ccc(Oc2ccccc2)cc1	Rin1 Abl inh 7.6 | Rin1-Abl confirm inactive | GFP quench inactive
CCOc1ccc2c(ccc(/C=C/c3cc(C)c4cccnc4c3O)[n+]2C)c1	Rin1 Abl inh 40 | Rin1-Abl confirm 56 | GFP quench 59
Nc1c(C(=O)NCc2ccc3c(c2)OCO3)nnn1Cc1cccc(F)c1	Rin1 Abl inh 8.4 | Rin1-Abl confirm 10.4 | GFP quench inactive
CCOc1ccc(NC(=O)CN2C(=O)C3CC=CCC3C2=O)cc1 (stereo not given)	none
Cc1ccc(Oc2nnc(-c3cccs3)c3ccccc23)cc1C	Rin1 Abl inh 6.0 | Rin1-Abl confirm inactive | GFP quench inactive
O=C(O)[C@@H]1CCCN1C(=O)c1ccccc1N1C(=O)[C@@H]2Cc3c([nH]c4ccccc34)C(c3cccc(Cl)c3)N2C1=O (stereo not given in full)	none
Cc1ccc(C(=O)NCC(=O)N2CCC3(CC2)NCCc2[nH]cnc23)cc1C	none
COc1cccc(C(=O)c2ncc(C(F)(F)F)cc2Cl)c1	Rin1 Abl inh 13 | Rin1-Abl confirm inactive | GFP quench inactive
CCN(CC)C(=O)C1=C(C)N(Cc2ccc(C(C)(C)C)cc2)C(=O)C(CC(=O)NCC2CCCCC2)C1 (stereo not given)	none (no result: Arrestin-AP2 inh)
O=C(Nc1ccn(CCCN2CCC(N3CCOCC3)CC2)c(=O)n1)OCc1ccccc1	Rin1 Abl inh 11 (no result: Arrestin-AP2 inh) | Rin1-Abl confirm 6.9 | GFP quench inactive
CCN(CC)C(=O)CSc1nc(COc2ccccc2)nc2ccccc12	Rin1 Abl inh 42 | Rin1-Abl confirm 37 | GFP quench inactive
COc1ccc(CCNC(=O)CSc2nc(C)nc3c2c(=O)n(C)c(=O)n3C)cc1OC	Rin1 Abl inh 21 | Rin1-Abl confirm 21 | GFP quench inactive | GFP quench DR inactive
Cc1cc(=O)oc2c(C)c(OCC(=O)N3CCN(C(=O)C4COc5ccccc5O4)CC3)ccc12 (stereo not given)	Rin1 Abl inh 10.0 | Rin1-Abl confirm inactive | GFP quench inactive
Cc1cc2c(N)cccc2nn1	Rin1 Abl inh 12 | Rin1-Abl confirm inactive | GFP quench inactive
COC(=O)CSc1nc(COc2ccccc2)nc2ccccc12	none
COC(=O)c1ccc(CSc2nnc(-c3ccncc3)o2)o1	Rin1 Abl inh 19.4 | Rin1-Abl confirm 38.7 | GFP quench inactive | GFP quench DR inactive
C[C@@H](CO)NC(=O)c1[nH]cnc1C(=O)Nc1cccc(Cl)c1	none (no result: Arrestin-AP2 inh)
O=C(O)c1cccc(NC2=C(N3CCOCC3)C(=O)c3ccccc3C2=O)c1	Rin1 Abl inh 7.2 | Rin1-Abl confirm inactive | GFP quench inactive
CCN1CCN(C(=O)C(NS(=O)(=O)c2ccc3nc(C)sc3c2)C(C)C)CC1 (stereo not given)	Rin1 Abl inh 8.1 | Rin1-Abl confirm inactive | GFP quench inactive
COc1ccc(NC(=O)C(c2ccccc2)n2c(=O)c(-c3ccco3)nc3ccccc32)cc1 (stereo not given)	none (no result: Arrestin-AP2 inh, Rin1 Abl inh)
Cc1ccc([C@H]2C[C@H](O)[C@@H](n3cc(C4CC4)nn3)CN2Cc2cccs2)cc1	none (no result: Arrestin-AP2 inh)
CC(C)[C@H](NC(=O)c1ccccc1Cl)C(=O)OCC(=O)NCc1ccc2c(c1)OCO2	none
CCCCCCCCN1C(=O)[C@H](CC(=O)N2CCCCC2)C[C@@]2(C(=O)OC)CC(C)(C)CC=C12	none (no result: Arrestin-AP2 inh, Rin1 Abl inh)
COc1ccc(OC)c(NC(=O)Cc2ccc(NC3=NC4CS(=O)(=O)CC4S3)cc2)c1 (stereo not given)	Rin1 Abl inh 22 | Rin1-Abl confirm 27 | GFP quench inactive | GFP quench DR inactive
CN(C)S(=O)(=O)c1ccc(C(=O)OC2CCOC2=O)cc1 (stereo not given)	Rin1 Abl inh 6.9 | Rin1-Abl confirm inactive | GFP quench inactive
CCN=c1scc(-c2cccs2)n1/N=C/c1cc(OC)ccc1O	none
COc1ccc(S(=O)(=O)Nc2nnc(C(C)(C)C)s2)cc1	none
Cc1ccsc1/C=C/C1=Cc2c(sc(NC(=O)CSc3n[nH]c(N)n3)c2C#N)C(C)(C)C1	none
Brc1ccccc1/C=N/Nc1ccc2ccccc2n1	none
O=c1oc(-c2ccc([N+](=O)[O-])cc2)nc2ccc(O)cc12	Rin1 Abl inh 17 | Rin1-Abl confirm inactive | GFP quench inactive
COC1=CC(=O)c2c(ccc3ncnc(N)c23)C1=O	Rin1 Abl inh 17 | Rin1-Abl confirm 31 | GFP quench inactive | GFP quench DR inactive
Cc1cn([C@H]2C[C@H](O)[C@@H](/C=C/C(=O)NCCN3CCOCC3)O2)c(=O)[nH]c1=O	none (no result: Arrestin-AP2 inh)
O=c1c2[nH]c3ccc(Cl)cc3c2ncn1CCN1CCCCC1	none
CCN(C(=O)COC(=O)c1cc(Cl)ccc1OC)c1c(N)n(Cc2ccccc2)c(=O)[nH]c1=O	Rin1 Abl inh 8.7 | Rin1-Abl confirm inactive | GFP quench inactive

Source: PubChem
